Test results as given in publication PMC3362663 (Bioorganic & medicinal chemistry letters, 2012).

Experiments:
Epac2 [1] = target: T1, Epac2 (Mus musculus, UniProt Q9EQZ6); assay: 8-NBD-cAMP competition binding to Epac2, dose-dependent titration
T1 sequence (Q9EQZ6 1-993 isoform Q9EQZ6-3): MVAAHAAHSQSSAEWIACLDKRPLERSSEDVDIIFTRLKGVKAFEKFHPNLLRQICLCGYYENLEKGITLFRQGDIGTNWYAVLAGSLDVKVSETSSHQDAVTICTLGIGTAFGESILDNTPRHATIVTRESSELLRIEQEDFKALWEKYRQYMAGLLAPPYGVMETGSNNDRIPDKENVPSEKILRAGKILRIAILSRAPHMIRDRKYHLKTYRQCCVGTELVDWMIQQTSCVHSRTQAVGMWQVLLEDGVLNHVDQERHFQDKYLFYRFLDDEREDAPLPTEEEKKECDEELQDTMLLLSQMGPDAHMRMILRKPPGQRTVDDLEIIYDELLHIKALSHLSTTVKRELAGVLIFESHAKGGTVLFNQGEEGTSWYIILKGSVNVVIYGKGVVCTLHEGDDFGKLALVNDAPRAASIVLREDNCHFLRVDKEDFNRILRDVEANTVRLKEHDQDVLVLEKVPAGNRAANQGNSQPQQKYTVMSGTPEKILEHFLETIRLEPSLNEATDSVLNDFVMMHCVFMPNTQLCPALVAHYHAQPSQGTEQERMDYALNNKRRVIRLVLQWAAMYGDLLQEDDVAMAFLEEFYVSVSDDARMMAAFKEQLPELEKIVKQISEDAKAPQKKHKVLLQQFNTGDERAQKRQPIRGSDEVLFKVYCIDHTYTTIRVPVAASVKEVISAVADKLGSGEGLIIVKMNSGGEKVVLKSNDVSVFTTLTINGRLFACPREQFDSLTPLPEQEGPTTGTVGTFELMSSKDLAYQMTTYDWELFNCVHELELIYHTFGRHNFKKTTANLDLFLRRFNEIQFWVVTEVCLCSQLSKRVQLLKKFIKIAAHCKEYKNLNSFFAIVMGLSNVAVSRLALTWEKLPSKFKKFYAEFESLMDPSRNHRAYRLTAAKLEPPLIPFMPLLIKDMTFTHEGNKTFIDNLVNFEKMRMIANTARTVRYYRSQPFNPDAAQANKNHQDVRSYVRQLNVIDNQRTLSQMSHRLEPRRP

type I PKA holoenzyme = assay: Counter-screen: type I PKA holoenzyme activity; type: biochemical; conditions: 25 μM compound, 100 μM cAMP
type II PKA holoenzyme = assay: Counter-screen: type II PKA holoenzyme activity; type: biochemical; conditions: 25 μM compound, 100 μM cAMP
Epac1 = target: T2, Epac1 (Homo sapiens, UniProt O95398); assay: cAMP-mediated Epac1 GEF activity; type: biochemical; conditions: for Inhibition of Epac1 GEF (Rap1-GDP exchange) activity: 25 μM compound in the presence of equal concentration (25 μM) of cAMP
T2 sequence (O95398 1-923): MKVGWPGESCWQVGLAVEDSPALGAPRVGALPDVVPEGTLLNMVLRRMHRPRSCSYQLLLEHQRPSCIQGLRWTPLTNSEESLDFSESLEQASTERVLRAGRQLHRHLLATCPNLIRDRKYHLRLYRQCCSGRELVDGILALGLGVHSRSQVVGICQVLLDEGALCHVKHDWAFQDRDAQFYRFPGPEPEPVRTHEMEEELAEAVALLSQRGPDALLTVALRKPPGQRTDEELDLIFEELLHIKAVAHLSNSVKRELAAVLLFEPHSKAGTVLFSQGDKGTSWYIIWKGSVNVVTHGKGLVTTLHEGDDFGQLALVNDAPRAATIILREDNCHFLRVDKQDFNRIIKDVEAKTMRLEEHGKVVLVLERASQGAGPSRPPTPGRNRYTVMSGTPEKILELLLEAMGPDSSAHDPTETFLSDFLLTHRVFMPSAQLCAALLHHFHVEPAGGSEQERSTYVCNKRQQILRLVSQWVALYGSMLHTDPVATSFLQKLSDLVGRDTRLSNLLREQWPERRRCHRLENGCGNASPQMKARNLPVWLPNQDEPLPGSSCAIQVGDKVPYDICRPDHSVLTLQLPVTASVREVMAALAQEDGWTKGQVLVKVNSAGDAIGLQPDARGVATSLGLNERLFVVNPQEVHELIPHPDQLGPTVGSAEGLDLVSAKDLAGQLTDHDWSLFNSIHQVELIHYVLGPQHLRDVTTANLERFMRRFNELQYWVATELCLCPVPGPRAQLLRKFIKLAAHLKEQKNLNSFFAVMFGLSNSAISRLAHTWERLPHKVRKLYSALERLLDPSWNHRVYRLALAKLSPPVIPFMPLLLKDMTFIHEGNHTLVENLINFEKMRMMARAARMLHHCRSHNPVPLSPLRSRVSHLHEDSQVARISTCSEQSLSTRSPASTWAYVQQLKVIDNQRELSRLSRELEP

Epac2 [2] = target: T1, Epac2; assay: cAMP-mediated Epac2 GEF activity, purified recombinant full-length protein; type: biochemical; conditions: for Inhibition of Epac2 GEF activity: 25 μM compound in the presence of equal concentration (25 μM) of cAMP
HEK293/Epac1 cells = assay: Epac1-mediated Akt/PKB phosphorylation; type: cell-based; conditions: 10 μM, 5 min pretreatment before 10 μM 007-AM
In short: (§1)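 HEK293 cells ectopically expressing Epac1 or Epac2 were pretreated, or not, with 10 μM test compound and then stimulated with 10 μM 007-AM. Cell lysates were analysed by Western blot with anti-phospho-Ser473 and anti-phospho-Thr308 PKB antibodies.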

HEK293/Epac2 cells = assay: Epac2-mediated Akt/PKB phosphorylation; type: cell-based; conditions: 10 μM, 5 min pretreatment before 10 μM 007-AM
In short: as §1

[3] = 25 μM in the presence of equal molar concentration of cAMP, unpublished data

N#Cc1c(C2CCCCC2)nc(SCC(=O)O)[nH]c1=O [compound 10]
IC50 (Epac2 [1]): > 300 µM

O=S(=O)(NCCNC/C=C/c1ccc(Br)cc1)c1cccc2cnccc12 [H89, reference compound]
Effect on cAMP-induced type I PKA holoenzyme activation (type I PKA holoenzyme): blocked the type I or II PKA activities completely
Effect on cAMP-induced type II PKA holoenzyme activation (type II PKA holoenzyme): blocked the type I or II PKA activities completely

Cc1ccc(NC(=O)CSc2nc(C3CCCCC3)c(C#N)c(=O)[nH]2)cc1 [11c]
IC50 (Epac2 [1]): > 300 µM

Cc1ccc(C)c(CSc2nc(C3CCNCC3)c(C#N)c(=O)[nH]2)c1 [6k]
IC50 (Epac2 [1]): > 300 µM

Cc1ccc(C)c(CSc2nc(C3CC3)c(C#N)c(=O)[nH]2)c1 [6g, 4-Cyclopropyl-2-(2,5-dimethylbenzylsulfanyl)-6-oxo-1,6-dihydro-pyrimidine-5-carbonitrile]
Inhibition of Epac1 GEF (Rap1-GDP exchange) activity (Epac1): more Epac2-specific
Inhibition of Epac2 GEF activity (Epac2 [2]): inhibit Epac2 GEF activity to basal levels
Effect on cAMP-induced type I PKA holoenzyme activation (type I PKA holoenzyme): not to alter
Effect on cAMP-induced type II PKA holoenzyme activation (type II PKA holoenzyme): not to alter
Block of Epac1-mediated Akt phosphorylation (HEK293/Epac1 cells): completely blocked
Block of Epac2-mediated Akt phosphorylation (HEK293/Epac2 cells): completely blocked

N#Cc1c(C2CCCCC2)nc(Nc2ccccc2)[nH]c1=O [8a]
IC50 (Epac2 [1]): > 300 µM

Cc1ccc(C)c(CSc2nc(C3CCCC3)c(C#N)c(=O)[nH]2)c1 [6h, 4-Cyclopentyl-2-(2,5-dimethyl-benzylsulfanyl)-6-oxo-1,6-dihydro-pyrimidine-5-carbonitrile]
Inhibition of Epac1 GEF (Rap1-GDP exchange) activity (Epac1): inhibit Epac1-mediated Rap1-GDP exchange activity
Inhibition of Epac2 GEF activity (Epac2 [2]): inhibit Epac2 GEF activity to basal levels
Effect on cAMP-induced type I PKA holoenzyme activation (type I PKA holoenzyme): not to alter
Effect on cAMP-induced type II PKA holoenzyme activation (type II PKA holoenzyme): not to alter
Block of Epac1-mediated Akt phosphorylation (HEK293/Epac1 cells): completely blocked
Block of Epac2-mediated Akt phosphorylation (HEK293/Epac2 cells): completely blocked

N#Cc1c(C2CCCCC2)nc(SCC(=O)Nc2ccccc2)[nH]c1=O [11a]
IC50 (Epac2 [1]): > 300 µM

Cc1cc(C)c(NC(=O)CSc2nc(C3CCCCC3)c(C#N)c(=O)[nH]2)c(C)c1 [11b]
IC50 (Epac2 [1]): > 300 µM

N#Cc1c(C2CCCCC2)nc(S)[nH]c1=O [5a]
IC50 (Epac2 [1]): > 300 µM
Relative Potency (RA) (Epac2 [1]; RA = IC50, cAMP/IC50, compound): <0.16

Cc1ccc(C)c(CSc2nc(C3CCCCC3)c(C#N)c(=O)[nH]2)c1 [compound 1]
Inhibition of Epac1 activity (Epac1; [3]): completely inhibiting
Inhibition of Epac2 activity (Epac2 [2]; [3]): completely inhibiting

N#Cc1c(C2CCCCC2)nc(Nc2ccc(Cl)cc2)[nH]c1=O [8b]
IC50 (Epac2 [1]): > 300 µM
